Data published in the M2OR odorant receptor database.

Tests used:
Conditions in all cases: stereoisomer not certain
OR1G1 (Homo sapiens) = target: T1, OR1G1 (Homo sapiens) (UniProt P47890)
T1 sequence (whole entry): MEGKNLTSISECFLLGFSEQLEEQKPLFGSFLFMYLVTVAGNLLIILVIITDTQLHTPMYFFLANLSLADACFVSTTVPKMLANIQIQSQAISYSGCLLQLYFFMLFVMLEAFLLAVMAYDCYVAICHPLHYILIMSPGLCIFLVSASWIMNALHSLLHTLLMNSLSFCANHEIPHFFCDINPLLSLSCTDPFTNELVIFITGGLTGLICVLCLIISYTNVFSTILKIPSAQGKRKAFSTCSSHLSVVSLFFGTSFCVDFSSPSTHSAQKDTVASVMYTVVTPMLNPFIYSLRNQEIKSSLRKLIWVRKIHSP
Summary of the method: (§1)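 Transient luciferase assays in mammalian cell lines were common, though methods varied by source. The values come from published papers and their supplementary material, with extra details from the original authors when needed. Responsive refers to a measured signal the original authors judged statistically different from baseline, and non-responsive (inactive) to the remainder.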

OR1L3 (Homo sapiens) = target: T2, OR1L3 (Homo sapiens) (UniProt Q8NH93)
T2 sequence (whole entry): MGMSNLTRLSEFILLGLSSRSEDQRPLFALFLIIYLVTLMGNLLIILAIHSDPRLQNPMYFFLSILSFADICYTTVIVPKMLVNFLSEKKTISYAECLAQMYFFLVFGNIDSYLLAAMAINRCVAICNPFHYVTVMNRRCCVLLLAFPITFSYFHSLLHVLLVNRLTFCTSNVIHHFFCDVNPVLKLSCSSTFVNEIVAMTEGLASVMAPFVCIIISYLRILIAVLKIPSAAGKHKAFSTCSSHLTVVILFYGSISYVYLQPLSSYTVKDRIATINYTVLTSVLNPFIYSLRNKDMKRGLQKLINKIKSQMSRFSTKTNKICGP
Summary of the method: as §1

OR1E3 (Homo sapiens) = OR1E3 (Homo sapiens) (UniProt Q8WZA6)
Summary of the method: as §1

OR1F1 (Homo sapiens) = OR1F1 (Homo sapiens) (UniProt O43749)
Summary of the method: as §1

OR1F12P (Homo sapiens) = OR1F12P (Homo sapiens) (UniProt Q8NHA8)
Summary of the method: as §1

OR1I1 (Homo sapiens) = OR1I1 (Homo sapiens) (UniProt O60431)
Summary of the method: as §1

OR1J1 (Homo sapiens) = OR1J1 (Homo sapiens) (UniProt Q8NGS3)
Summary of the method: as §1

OR1K1 (Homo sapiens) = OR1K1 (Homo sapiens) (UniProt Q8NGR3)
Summary of the method: as §1

OR1L1 (Homo sapiens) = OR1L1 (Homo sapiens) (UniProt Q8NH94)
Summary of the method: as §1

OR1L4 (Homo sapiens) = OR1L4 (Homo sapiens) (UniProt Q8NGR5)
Summary of the method: as §1

OR1L6 (Homo sapiens) = OR1L6 (Homo sapiens) (UniProt Q8NGR2)
Summary of the method: as §1

OR1L8 (Homo sapiens) = OR1L8 (Homo sapiens) (UniProt Q8NGR8)
Summary of the method: as §1

OR1M1 (Homo sapiens) = OR1M1 (Homo sapiens) (UniProt Q8NGA1)
Summary of the method: as §1

OR1F1 = test system: OR1F1
Summary of the method: as §1

OR1J2 (Homo sapiens) = OR1J2 (Homo sapiens) (UniProt Q8NGS2)
Summary of the method: as §1

OR1J4 (Homo sapiens) = OR1J4 (Homo sapiens) (UniProt Q8NGS1)
Summary of the method: as §1

OR1L1 = test system: OR1L1
Summary of the method: as §1

OR1L4 = test system: OR1L4
Summary of the method: as §1

OR1L6 = test system: OR1L6
Summary of the method: as §1

OR1L8 T27P R211P = test system: OR1L8 T27P R211P
Summary of the method: as §1

Measured: odorant receptor agonist call

OR1M1 (Homo sapiens), sequence (Q8NGA1 whole entry): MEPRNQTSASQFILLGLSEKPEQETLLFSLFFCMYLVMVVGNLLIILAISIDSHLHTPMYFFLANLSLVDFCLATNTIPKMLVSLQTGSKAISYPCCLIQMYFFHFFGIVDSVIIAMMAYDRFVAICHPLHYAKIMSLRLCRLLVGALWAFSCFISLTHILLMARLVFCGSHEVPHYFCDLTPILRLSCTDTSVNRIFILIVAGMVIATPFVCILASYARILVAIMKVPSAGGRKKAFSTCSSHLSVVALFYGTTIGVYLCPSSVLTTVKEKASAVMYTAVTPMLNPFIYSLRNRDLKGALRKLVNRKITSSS
OR1F12P (Homo sapiens), sequence (Q8NHA8 whole entry): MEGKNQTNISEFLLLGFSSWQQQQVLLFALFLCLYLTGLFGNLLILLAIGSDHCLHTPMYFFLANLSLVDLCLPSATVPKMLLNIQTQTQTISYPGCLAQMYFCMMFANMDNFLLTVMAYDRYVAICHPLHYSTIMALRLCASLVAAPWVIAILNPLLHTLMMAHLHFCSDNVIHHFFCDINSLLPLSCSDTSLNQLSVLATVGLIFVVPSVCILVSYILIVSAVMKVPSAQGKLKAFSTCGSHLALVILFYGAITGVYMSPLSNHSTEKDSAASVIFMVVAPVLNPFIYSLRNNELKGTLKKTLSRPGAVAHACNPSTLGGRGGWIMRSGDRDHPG
OR1K1 (Homo sapiens), sequence (Q8NGR3 whole entry): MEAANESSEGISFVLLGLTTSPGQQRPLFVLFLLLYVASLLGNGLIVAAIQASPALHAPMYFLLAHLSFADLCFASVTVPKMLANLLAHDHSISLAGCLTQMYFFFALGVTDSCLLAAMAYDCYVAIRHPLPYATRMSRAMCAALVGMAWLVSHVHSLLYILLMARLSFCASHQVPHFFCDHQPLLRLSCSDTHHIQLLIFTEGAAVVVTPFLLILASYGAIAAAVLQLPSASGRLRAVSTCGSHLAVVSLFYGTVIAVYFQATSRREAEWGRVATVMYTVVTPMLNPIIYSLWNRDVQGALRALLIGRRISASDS
OR1L4 (Homo sapiens), sequence (Q8NGR5 whole entry): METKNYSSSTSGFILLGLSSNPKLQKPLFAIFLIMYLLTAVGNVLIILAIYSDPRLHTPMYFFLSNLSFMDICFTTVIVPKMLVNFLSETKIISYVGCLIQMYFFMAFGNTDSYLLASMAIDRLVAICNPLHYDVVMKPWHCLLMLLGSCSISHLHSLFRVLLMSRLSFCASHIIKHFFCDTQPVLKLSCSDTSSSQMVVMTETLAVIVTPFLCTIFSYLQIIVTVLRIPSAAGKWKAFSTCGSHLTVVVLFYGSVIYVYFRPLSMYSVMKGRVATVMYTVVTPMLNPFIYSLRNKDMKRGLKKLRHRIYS
OR1I1 (Homo sapiens), sequence (O60431 whole entry): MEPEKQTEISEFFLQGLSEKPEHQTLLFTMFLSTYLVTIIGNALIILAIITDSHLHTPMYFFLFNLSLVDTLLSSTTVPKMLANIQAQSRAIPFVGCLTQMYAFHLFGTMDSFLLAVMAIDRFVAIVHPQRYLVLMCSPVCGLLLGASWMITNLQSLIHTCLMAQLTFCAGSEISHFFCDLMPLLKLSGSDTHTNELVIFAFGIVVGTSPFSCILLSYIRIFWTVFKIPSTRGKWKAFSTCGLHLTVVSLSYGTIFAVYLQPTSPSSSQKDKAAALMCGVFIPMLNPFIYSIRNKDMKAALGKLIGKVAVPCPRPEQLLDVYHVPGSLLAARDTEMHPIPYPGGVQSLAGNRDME
OR1F1 (Homo sapiens), sequence (O43749 whole entry): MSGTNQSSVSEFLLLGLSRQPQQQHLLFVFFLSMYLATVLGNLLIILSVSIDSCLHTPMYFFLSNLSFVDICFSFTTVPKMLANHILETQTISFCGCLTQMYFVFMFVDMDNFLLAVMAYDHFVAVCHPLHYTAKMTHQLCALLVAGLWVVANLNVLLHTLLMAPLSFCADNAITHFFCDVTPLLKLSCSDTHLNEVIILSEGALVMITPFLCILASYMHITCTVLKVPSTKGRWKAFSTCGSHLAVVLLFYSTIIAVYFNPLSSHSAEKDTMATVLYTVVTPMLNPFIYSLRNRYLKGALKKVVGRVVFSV
OR1J1 (Homo sapiens), sequence (Q8NGS3 whole entry): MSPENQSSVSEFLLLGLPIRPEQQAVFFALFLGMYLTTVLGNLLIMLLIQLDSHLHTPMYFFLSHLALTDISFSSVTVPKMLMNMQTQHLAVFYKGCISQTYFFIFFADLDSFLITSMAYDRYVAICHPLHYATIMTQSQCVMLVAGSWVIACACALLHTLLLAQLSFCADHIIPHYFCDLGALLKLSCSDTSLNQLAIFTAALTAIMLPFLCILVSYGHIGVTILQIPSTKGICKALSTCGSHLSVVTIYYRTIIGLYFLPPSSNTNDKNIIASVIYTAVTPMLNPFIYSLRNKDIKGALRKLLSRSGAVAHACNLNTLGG
OR1L8 (Homo sapiens), sequence (Q8NGR8 whole entry): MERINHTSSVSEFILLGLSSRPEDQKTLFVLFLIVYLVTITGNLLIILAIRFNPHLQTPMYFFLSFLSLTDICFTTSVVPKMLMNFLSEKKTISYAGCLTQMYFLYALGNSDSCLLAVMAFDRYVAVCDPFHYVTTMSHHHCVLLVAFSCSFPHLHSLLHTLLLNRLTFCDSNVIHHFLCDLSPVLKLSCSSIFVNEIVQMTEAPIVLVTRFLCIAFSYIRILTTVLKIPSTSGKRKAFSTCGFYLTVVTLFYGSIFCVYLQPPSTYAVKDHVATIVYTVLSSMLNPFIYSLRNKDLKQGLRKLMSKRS
OR1L6 (Homo sapiens), sequence (Q8NGR2 whole entry): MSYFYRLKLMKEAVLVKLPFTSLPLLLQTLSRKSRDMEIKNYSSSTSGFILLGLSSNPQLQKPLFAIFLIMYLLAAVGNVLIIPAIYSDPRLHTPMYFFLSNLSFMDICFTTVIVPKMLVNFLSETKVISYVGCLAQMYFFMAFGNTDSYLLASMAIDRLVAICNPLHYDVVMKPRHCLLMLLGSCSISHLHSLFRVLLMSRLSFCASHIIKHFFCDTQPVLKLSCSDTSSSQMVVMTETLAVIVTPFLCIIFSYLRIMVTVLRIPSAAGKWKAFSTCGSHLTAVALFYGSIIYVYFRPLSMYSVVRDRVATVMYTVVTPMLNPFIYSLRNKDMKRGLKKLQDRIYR
OR1E3 (Homo sapiens), sequence (Q8WZA6 whole entry): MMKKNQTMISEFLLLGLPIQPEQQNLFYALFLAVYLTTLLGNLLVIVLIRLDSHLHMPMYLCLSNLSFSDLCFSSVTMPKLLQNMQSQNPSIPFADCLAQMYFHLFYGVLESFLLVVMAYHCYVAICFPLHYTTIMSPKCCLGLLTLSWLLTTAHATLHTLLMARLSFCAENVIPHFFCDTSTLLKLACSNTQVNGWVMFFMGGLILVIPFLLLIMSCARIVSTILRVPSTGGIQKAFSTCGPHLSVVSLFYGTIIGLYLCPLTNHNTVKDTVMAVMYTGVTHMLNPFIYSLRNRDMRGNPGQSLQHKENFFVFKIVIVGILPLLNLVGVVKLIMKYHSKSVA
OR1L6, sequence (as listed by the source): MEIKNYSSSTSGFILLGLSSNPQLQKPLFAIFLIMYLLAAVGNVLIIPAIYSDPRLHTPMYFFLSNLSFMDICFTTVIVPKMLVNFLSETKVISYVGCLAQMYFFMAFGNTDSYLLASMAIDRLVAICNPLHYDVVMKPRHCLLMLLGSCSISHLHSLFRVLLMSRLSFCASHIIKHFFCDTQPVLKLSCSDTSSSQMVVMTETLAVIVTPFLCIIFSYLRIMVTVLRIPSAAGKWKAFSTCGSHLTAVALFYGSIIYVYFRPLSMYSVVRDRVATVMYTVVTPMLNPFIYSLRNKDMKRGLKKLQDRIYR
OR1J4 (Homo sapiens), sequence (Q8NGS1 whole entry): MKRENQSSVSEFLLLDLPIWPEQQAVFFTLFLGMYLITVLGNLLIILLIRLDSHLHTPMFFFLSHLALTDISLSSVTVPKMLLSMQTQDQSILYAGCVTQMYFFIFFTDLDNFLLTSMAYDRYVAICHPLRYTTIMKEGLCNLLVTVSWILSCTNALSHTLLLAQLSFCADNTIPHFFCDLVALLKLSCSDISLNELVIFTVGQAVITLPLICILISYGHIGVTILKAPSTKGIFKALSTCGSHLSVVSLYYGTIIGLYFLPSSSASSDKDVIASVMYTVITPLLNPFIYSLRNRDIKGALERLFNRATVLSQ
OR1L1, sequence (as listed by the source): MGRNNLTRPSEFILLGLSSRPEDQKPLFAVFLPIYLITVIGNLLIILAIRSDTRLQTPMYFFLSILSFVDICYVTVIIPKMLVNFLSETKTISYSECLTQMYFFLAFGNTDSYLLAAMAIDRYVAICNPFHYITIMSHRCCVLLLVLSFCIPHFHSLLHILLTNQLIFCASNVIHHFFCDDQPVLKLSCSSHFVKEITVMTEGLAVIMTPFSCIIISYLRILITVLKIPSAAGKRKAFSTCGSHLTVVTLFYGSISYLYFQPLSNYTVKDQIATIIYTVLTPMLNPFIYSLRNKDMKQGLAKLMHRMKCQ
OR1L4, sequence (as listed by the source): as the sequence (Q8NGR5 whole entry) above, with G234R counted along it
OR1L1 (Homo sapiens), sequence (Q8NH94 whole entry): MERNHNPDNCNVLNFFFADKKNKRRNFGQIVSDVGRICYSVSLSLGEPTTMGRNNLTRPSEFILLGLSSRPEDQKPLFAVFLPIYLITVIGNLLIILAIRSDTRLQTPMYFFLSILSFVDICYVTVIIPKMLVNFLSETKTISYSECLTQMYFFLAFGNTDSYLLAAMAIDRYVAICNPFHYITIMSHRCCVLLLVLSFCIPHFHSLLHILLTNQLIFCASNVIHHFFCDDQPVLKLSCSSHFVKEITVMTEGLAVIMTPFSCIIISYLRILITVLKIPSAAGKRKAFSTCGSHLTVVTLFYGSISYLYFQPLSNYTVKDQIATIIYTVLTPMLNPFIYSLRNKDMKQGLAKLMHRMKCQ
OR1F1, sequence (as listed by the source): as the sequence (O43749 whole entry) above, with F75S counted along it

C=CCc1ccc2c(c1)OCO2
active: OR1G1 (Homo sapiens)

COc1ccc(C=O)cc1
inactive: OR1G1 (Homo sapiens)

O=CC=Cc1ccccc1
inactive: OR1L3 (Homo sapiens)

CC(=O)CCc1ccc2c(c1)OCO2
active: OR1G1 (Homo sapiens)

C=CCc1ccc(OC)cc1
inactive: OR1G1 (Homo sapiens) | OR1L3 (Homo sapiens)

Cc1c([N+](=O)[O-])c(C)c([N+](=O)[O-])c(C(C)(C)C)c1[N+](=O)[O-]
not listed: OR1F1 | OR1J2 (Homo sapiens) | OR1J4 (Homo sapiens) | OR1L1 | OR1L4 | OR1L6 | OR1L8 T27P R211P
inactive: all other assays above

C=CCOC(=O)Cc1ccccc1
not listed: OR1E3 (Homo sapiens) | OR1L1 (Homo sapiens) | OR1L6 (Homo sapiens)
inactive: all other assays above

c1ccncc1
active: OR1G1 (Homo sapiens)

CC(C=O)Cc1ccc2c(c1)OCO2 (stereo not given)
inactive: OR1G1 (Homo sapiens)

O=Cc1ccccc1
active: OR1G1 (Homo sapiens)
inactive: OR1L3 (Homo sapiens)
